According to ChEMBL document CHEMBL1811814, “Synthesis and evaluation of indole, pyrazole, chromone and pyrimidine based conjugates for tumor growth inhibitory activities--development of highly efficacious cytotoxic agents” (Eur J Med Chem, 2010):

Legend:
Type in all cases: functional
[1] = tested on: HCT-116; experiment: Growth inhibition of human HCT116 cells
[2] = tested on: KM12; experiment: Growth inhibition of human KM12 cells
[3] = tested on: SF-295; experiment: Growth inhibition of human SF295 cells
[4] = tested on: SNB-75; experiment: Growth inhibition of human SNB75 cells
[5] = tested on: U-251; experiment: Growth inhibition of human U251 cells
[6] = tested on: LOX IMVI; experiment: Growth inhibition of human LOXIMVI cells
[7] = tested on: M14; experiment: Growth inhibition of human M14 cells
[8] = tested on: SK-MEL-2; experiment: Growth inhibition of human SK-MEL-2 cells
[9] = tested on: SK-MEL-5; experiment: Growth inhibition of human SK-MEL-5 cells
[10] = tested on: OVCAR-4; experiment: Growth inhibition of human OVCAR4 cells
[11] = tested on: OVCAR-5; experiment: Growth inhibition of human OVCAR5 cells
[12] = tested on: OVCAR-8; experiment: Growth inhibition of human OVCAR8 cells
[13] = tested on: NCI/ADR-RES; experiment: Growth inhibition of human NCI/ADR-RES cells
[14] = tested on: SK-OV-3; experiment: Growth inhibition of human SKOV3 cells
[15] = tested on: ACHN; experiment: Growth inhibition of human ACHN cells
[16] = tested on: SN12C; experiment: Growth inhibition of human SN12C cells
[17] = tested on: TK-10; experiment: Growth inhibition of human TK10 cells
[18] = tested on: PC-3; experiment: Growth inhibition of human PC3 cells
[19] = tested on: BT-549; experiment: Growth inhibition of human BT549 cells
[20] = tested on: MDA-MB-468; experiment: Growth inhibition of human MDA-MB-468 cells
[21] = tested on: K562; experiment: Growth inhibition of human K562 cells assessed tumor cell growth at 10^-5 M; design: scale not given: the % may be the effect or the level left
Method in brief: (§1)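 NCI 60-human-tumor-cell-line panel screen. Each compound was tested at a single concentration of 10^-5 M, and percent growth of tumor cells was recorded for each cell line. Growth inhibition was expressed from these percent-growth values.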

[22] = tested on: A549; experiment: Growth inhibition of human A549 cells assessed tumor cell growth at 10^-5 M; design: scale not given: the % may be the effect or the level left; method in brief: as §1
[23] = tested on: EKVX; experiment: Growth inhibition of human EKVX cells assessed tumor cell growth at 10^-5 M; design: scale not given: the % may be the effect or the level left; method in brief: as §1
[24] = tested on: HOP-92; experiment: Growth inhibition of human HOP92 cells assessed tumor cell growth at 10^-5 M; design: scale not given: the % may be the effect or the level left; method in brief: as §1
[25] = tested on: NCI-H226; experiment: Growth inhibition of human NCI-H226 cells assessed tumor cell growth at 10^-5 M; design: scale not given: the % may be the effect or the level left; method in brief: as §1
[26] = tested on: NCI-H23; experiment: Growth inhibition of human NCI-H23 cells assessed tumor cell growth at 10^-5 M; design: scale not given: the % may be the effect or the level left; method in brief: as §1
[27] = tested on: NCI-H322M; experiment: Growth inhibition of human NCI-H322M cells assessed tumor cell growth at 10^-5 M; design: scale not given: the % may be the effect or the level left; method in brief: as §1
[28] = tested on: NCI-H460; experiment: Growth inhibition of human NCI-H460 cells assessed tumor cell growth at 10^-5 M; design: scale not given: the % may be the effect or the level left; method in brief: as §1
[29] = tested on: NCI-H522; experiment: Growth inhibition of human NCI-H522 cells assessed tumor cell growth at 10^-5 M; design: scale not given: the % may be the effect or the level left; method in brief: as §1
[30] = tested on: COLO 205; experiment: Growth inhibition of human COLO205 cells assessed tumor cell growth at 10^-5 M; design: scale not given: the % may be the effect or the level left; method in brief: as §1
[31] = tested on: HCT-116; experiment: Growth inhibition of human HCT116 cells assessed tumor cell growth at 10^-5 M; design: scale not given: the % may be the effect or the level left; method in brief: as §1
[32] = tested on: HCT-15; experiment: Growth inhibition of human HCT15 cells assessed tumor cell growth at 10^-5 M; design: scale not given: the % may be the effect or the level left; method in brief: as §1
[33] = tested on: SW-620; experiment: Growth inhibition of human SW620 cells assessed tumor cell growth at 10^-5 M; design: scale not given: the % may be the effect or the level left
Method in brief: (§2)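 Single-dose screen at 10^-5 M across the 60 human tumor cell line panel, run to NCI standards. The value is the percent growth of each cell line in the presence of compound. Compounds active at this dose moved on to five-concentration testing (10^-4 to 10^-8 M).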

[34] = tested on: M14; experiment: Growth inhibition of human M14 cells assessed tumor cell growth at 10^-5 M; design: scale not given: the % may be the effect or the level left; method in brief: as §1
[35] = tested on: SK-MEL-2; experiment: Growth inhibition of human SK-MEL-2 cells assessed tumor cell growth at 10^-5 M; design: scale not given: the % may be the effect or the level left; method in brief: as §1
[36] = tested on: SK-MEL-5; experiment: Growth inhibition of human SK-MEL-5 cells assessed tumor cell growth at 10^-5 M; design: scale not given: the % may be the effect or the level left; method in brief: as §1
[37] = tested on: UACC-62; experiment: Growth inhibition of human UACC62 cells assessed tumor cell growth at 10^-5 M; design: scale not given: the % may be the effect or the level left; method in brief: as §2
[38] = tested on: OVCAR-3; experiment: Growth inhibition of human OVCAR3 cells assessed tumor cell growth at 10^-5 M; design: scale not given: the % may be the effect or the level left; method in brief: as §1
[39] = tested on: OVCAR-4; experiment: Growth inhibition of human OVCAR4 cells assessed tumor cell growth at 10^-5 M; design: scale not given: the % may be the effect or the level left; method in brief: as §1
[40] = tested on: OVCAR-8; experiment: Growth inhibition of human OVCAR8 cells assessed tumor cell growth at 10^-5 M; design: scale not given: the % may be the effect or the level left; method in brief: as §1
[41] = tested on: NCI/ADR-RES; experiment: Growth inhibition of human NCI/ADR-RES cells assessed tumor cell growth at 10^-5 M; design: scale not given: the % may be the effect or the level left; method in brief: as §1
[42] = tested on: 786-0; experiment: Growth inhibition of human 786-0 cells assessed tumor cell growth at 10^-5 M; design: scale not given: the % may be the effect or the level left; method in brief: as §1
[43] = tested on: A498; experiment: Growth inhibition of human A498 cells assessed tumor cell growth at 10^-5 M; design: scale not given: the % may be the effect or the level left; method in brief: as §1
[44] = tested on: ACHN; experiment: Growth inhibition of human ACHN cells assessed tumor cell growth at 10^-5 M; design: scale not given: the % may be the effect or the level left; method in brief: as §1
[45] = tested on: SN12C; experiment: Growth inhibition of human SN12C cells assessed tumor cell growth at 10^-5 M; design: scale not given: the % may be the effect or the level left; method in brief: as §1
[46] = tested on: UO-31; experiment: Growth inhibition of human UO31 cells assessed tumor cell growth at 10^-5 M; design: scale not given: the % may be the effect or the level left; method in brief: as §2
[47] = tested on: MDA-MB-231; experiment: Growth inhibition of human MDA-MB-231 cells assessed tumor cell growth at 10^-5 M; design: scale not given: the % may be the effect or the level left; method in brief: as §1
[48] = Growth inhibition of human Hs 578T cells assessed tumor cell growth at 10^-5 M; design: scale not given: the % may be the effect or the level left; method in brief: as §1
[49] = tested on: T47D; experiment: Growth inhibition of human T47D cells assessed tumor cell growth at 10^-5 M; design: scale not given: the % may be the effect or the level left; method in brief: as §2
[50] = tested on: CCRF-CEM; experiment: Growth inhibition of human CCRF-CEM cells
[51] = tested on: EKVX; experiment: Growth inhibition of human EKVX cells
[52] = tested on: HOP-62; experiment: Growth inhibition of human HOP62 cells
[53] = tested on: NCI-H322M; experiment: Growth inhibition of human NCI-H322M cells
[54] = read-out: LC50 (the source's name)

## O=C1/C(=C\c2ccccn2)c2ccccc2N1c1c(Cl)cccc1Cl
[1]
  GI50: 1.7 µM
[1]; [54]
  CC50: 6.9 µM
[2]
  GI50: 1.8 µM
[2]; [54]
  CC50: 6.3 µM
[3]
  GI50: 1.7 µM
[3]; [54]
  CC50: 13.8 µM
[4]
  GI50: 1.4 µM
[4]; [54]
  CC50: 32.3 µM
[5]
  GI50: 1.8 µM
[5]; [54]
  CC50: 7.4 µM
[6]
  GI50: 1.7 µM
[6]; [54]
  CC50: 6.4 µM
[7]
  GI50: 1.7 µM
[7]; [54]
  CC50: 7.7 µM
[8]
  GI50: 2.3 µM
[8]; [54]
  CC50: 24.5 µM
[9]
  GI50: 1.6 µM
[9]; [54]
  CC50: 5.7 µM
[10]
  GI50: 3.7 µM
[10]; [54]
  CC50: > 100 µM
[11]
  GI50: 2.4 µM
[11]; [54]
  CC50: > 100 µM
[12]
  GI50: 2.1 µM
[12]; [54]
  CC50: > 100 µM
[13]
  GI50: 3 µM
[13]; [54]
  CC50: > 100 µM
[14]
  GI50: 3.4 µM
[14]; [54]
  CC50: 74.1 µM
[15]
  GI50: 1.8 µM
[15]; [54]
  CC50: 7.2 µM
[16]
  GI50: 2.2 µM
[16]; [54]
  CC50: 58.8 µM
[17]
  GI50: 3 µM
[17]; [54]
  CC50: 50.1 µM
[18]
  GI50: 2.2 µM
[18]; [54]
  CC50: 93.3 µM
[19]
  GI50: 2.4 µM
[19]; [54]
  CC50: 23.4 µM
[20]
  GI50: 0.9 µM
[20]; [54]
  CC50: 7.4 µM
[21]
  Activity: 9.42%
[22]
  Activity: 50.33%
[23]
  Activity: 27.21%
[24]
  Activity: -7.93%
[25]
  Activity: 25.22%
[26]
  Activity: 12.97%
[27]
  Activity: 61.39%
[28]
  Activity: -29.25%
[29]
  Activity: 36.79%
[30]
  Activity: -1.34%
[31]
  Activity: -94.37%
[32]
  Activity: 12.58%
[33]
  Activity: -56.9%
[34]
  Activity: -43.6%
[35]
  Activity: 48.8%
[36]
  Activity: 23.68%
[37]
  Activity: 24.91%
[38]
  Activity: 27.36%
[39]
  Activity: -7.46%
[40]
  Activity: 4.47%
[41]
  Activity: -26.73%
[42]
  Activity: -81.44%
[43]
  Activity: 21.33%
[44]
  Activity: 19.58%
[45]
  Activity: 18.08%
[46]
  Activity: 16.75%
[47]
  Activity: 15.7%
[48]
  Activity: 22.94%
[49]
  Activity: 12.74%
[50]
  GI50: 3.2 µM
[50]; [54]
  CC50: > 100 µM
[51]
  GI50: 2 µM
[51]; [54]
  CC50: > 100 µM
[52]
  GI50: 2.3 µM
[52]; [54]
  CC50: 89.1 µM
[53]
  GI50: 2.8 µM
[53]; [54]
  CC50: 28.8 µM
